Legend:
[1] = melting temperature; fluorescence melt of hairpins on a sequencing array, two-state fit, raised by 9.35 °C to match UV melts; details: sodium 0.088 M
How it was run: (§1)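 To match UV melts, fitted temperatures were raised by 9.35 °C. These fits were bootstrapped two-state models that gave melting temperature and folding enthalpy, combined by inverse variance over four replicates. The input was normalised Cy3 fluorescence of library hairpins with annealed Cy3 and quencher oligos on a sequenced MiSeq flow cell, imaged in 50 mM Na-HEPES pH 8.0, 25 mM NaCl in 2.5 °C steps up to 60 °C.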

[2] = folding enthalpy; higher = less favourable; fluorescence melt of hairpins on a sequencing array, two-state fit; details: sodium 0.088 M
How it was run: as §1

Sequence | Tm [1] | folding enthalpy [2]
CCGAGGAAACTCGG (((((....))))) | 55.9 °C | -23.9 kcal/mol
CCGATGAAAATCGG (((((....))))) | 55.6 °C | -21.4 kcal/mol
CCGTAGAAATACGG (((((....))))) | 47.3 °C | -17.8 kcal/mol
CCTAAGAAATTAGG (((((....))))) | 28.1 °C | -8.08 kcal/mol
CCTACGAAAGTAGG (((((....))))) | 57 °C | -20.4 kcal/mol
CCTCTGAAAAGAGG (((((....))))) | 48.7 °C | -20.4 kcal/mol
CGAAACGGAAACGTGTCG (((.(((....))).))) | 47.5 °C | -31.5 kcal/mol
CGAAAGCGGAAACGCTCG (((..(((....)))))) | 43.5 °C | -18.2 kcal/mol
CGAAATCGGAAACGATCG (((..(((....)))))) | 34 °C | -22.6 kcal/mol
CGAACCGGAAACGGATCG (((.(((....))).))) | 51.6 °C | -27.6 kcal/mol
CGAACGGAAACGTATTCG ((((((....)))..))) | 29.1 °C | -17.7 kcal/mol
CGAACGGAAACGTCCTCG ((((((....)))..))) | 26.2 °C | -11.4 kcal/mol
CGAACGGAAACGTCTCG ((((((....))).))) | 36.8 °C | -29.3 kcal/mol
CGAACGGAAACGTGATCG ((((((....)))..))) | 28.6 °C | -19.6 kcal/mol
CGAACGGAAACGTTGTCG ((((((....)))..))) | 36.3 °C | -14.1 kcal/mol
CGAACGGAAACGTTTCG ((((((....))).))) | 46.1 °C | -26.2 kcal/mol
CGAACGGAAACGTTTTCG ((((((....)))..))) | 30.4 °C | -16.3 kcal/mol
CGAAGCGGAAACGCGTCG (((.(((....))).))) | 55.1 °C | -29.1 kcal/mol
CGACAACGGAAACGTTCG (((..(((....)))))) | 35.9 °C | -14.3 kcal/mol
CGACCCCGGAAACGGTCG (((..(((....)))))) | 44.4 °C | -21.3 kcal/mol
CGACCGGAAACGGATCG ((((((....))).))) | 48.5 °C | -33.3 kcal/mol
CGACCGGAAACGGATTCG ((((((....)))..))) | 33.6 °C | -16.2 kcal/mol
CGACCGGAAACGGCTTCG ((((((....)))..))) | 28.5 °C | -17 kcal/mol
CGACCGGAAACGGGTCG ((((((....))).))) | 56.9 °C | -32.4 kcal/mol

Sequence | Tm [1] | folding enthalpy [2]
CGACGACGGAAACGTTCG (((..(((....)))))) | 36.9 °C | -14.5 kcal/mol
CGACGCGGAAACGCTTCG (((.(((....))).))) | 50.5 °C | -33.6 kcal/mol
CGACGGCGGAAACGCTCG (((..(((....)))))) | 38.3 °C | -15.4 kcal/mol
CGACTCGGAAACGAATCG (((.(((....))).))) | 41.9 °C | -33.6 kcal/mol
CGAGACCGGAAACGGTCG (((..(((....)))))) | 57.1 °C | -23.4 kcal/mol
CGAGACGGAAACGTTTCG (((.(((....))).))) | 49.6 °C | -41.5 kcal/mol
CGAGCCCGGAAACGGTCG (((..(((....)))))) | 37.5 °C | -20.9 kcal/mol
CGAGCGGAAACGCAGTCG ((((((....)))..))) | 38.1 °C | -13.6 kcal/mol
CGAGCGGAAACGCCTTCG ((((((....)))..))) | 32 °C | -10.7 kcal/mol
CGAGCGGAAACGCGGTCG ((((((....)))..))) | 52.8 °C | -14.9 kcal/mol
CGAGGACGGAAACGTTCG (((..(((....)))))) | 43.1 °C | -19.8 kcal/mol
CGAGGCCGGAAACGGTCG (((..(((....)))))) | 48.5 °C | -19.7 kcal/mol
CGAGGGCGGAAACGCTCG (((..(((....)))))) | 48.5 °C | -16.9 kcal/mol
CGATCCGGAAACGGTTCG (((.(((....))).))) | 49.8 °C | -32 kcal/mol
CGATCGCGGAAACGCTCG (((..(((....)))))) | 36.8 °C | -15.4 kcal/mol
CGATGTCGGAAACGATCG (((..(((....)))))) | 36.2 °C | -17.3 kcal/mol
CGATTGAAAAATCG (((((....))))) | 46 °C | -27.8 kcal/mol
CGCACCGGAAACGGAGCG (((.(((....))).))) | 60.9 °C | -37.2 kcal/mol
CGCACGGAAACGTAAGCG ((((((....)))..))) | 46.4 °C | -34.5 kcal/mol
CGCACGGAAACGTAGCG ((((((....))).))) | 53.8 °C | -30.4 kcal/mol
CGCACGGAAACGTCGCG ((((((....))).))) | 51.1 °C | -35.8 kcal/mol
CGCACGGAAACGTTGCG ((((((....))).))) | 55.1 °C | -37.7 kcal/mol
CGCAGGCGGAAACGCGCG (((..(((....)))))) | 56.2 °C | -23 kcal/mol
CGCATCGGAAACGACGCG (((.(((....))).))) | 51.6 °C | -41.2 kcal/mol

Reference: the array DNA melting data of Ke et al. (doi:10.1101/2024.01.08.574731)
